Reference: ChEMBL document CHEMBL1154031, “Glycolipid ester-type heterodimers from Ipomoea tyrianthina and their pharmacological activity” (Bioorg Med Chem Lett, 2009)
Converted amounts (≈) assume the structure as drawn. The source made the active and inactive calls. The rule behind the calls is not given here.

Experiments:
[1] = system: Brain; assay: Increase in GABA release in mouse cortical brain slice at 20 ug/mL upto 180 seconds; assay type: functional, tissue-based
Method in brief: (§1)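 Anterior cortex slices (250-300 um) cut by hand after decapitation, held at 4 °C in oxygenated modified Krebs-Ringer (pH 7.4) with amino-oxyacetic acid 10.0 uM, then 10 min in basal medium at 37 °C. Compound at a final 20.0 ug/mL; aliquots sampled at 0.5-3.0 min. GABA and glutamate measured by HPLC after O-phthaldialdehyde derivatization and expressed per mg slice protein. Untreated control; mean ± SEM, 3 independent experiments.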

[2] = system: Brain; assay: Increase in glutamic acid release in mouse cortical brain slice assessed per mg of protein at 20 ug/mL upto 180 seconds; assay type: functional; method in brief: as §1
[3] = system: Aorta; assay: Vasorelaxation activity in Wistar rat endothelium-intact thoracic aortic ring assessed as inhibition of noradrenaline-induced contraction; assay type: functional, tissue-based
Method in brief: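 Thoracic aortic rings (3-5 mm) with endothelium intact, held at 3 g tension in Krebs solution at 37 °C, pH 7.4, gassed O2/CO2 19:1. Isometric tension recorded. Rings precontracted with noradrenaline 0.3 uM, then given cumulative concentrations. Relaxation taken from tone before and after addition. Vehicle and positive control run in parallel.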

[4] = system: Mycobacterium tuberculosis; assay: Antimycobacterial activity against Mycobacterium tuberculosis by microplate blue alamar assay; assay type: functional
Method in brief: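 Modified microplate Alamar Blue assay (MABA) against M. tuberculosis. Pure compounds tested over 100.00 to 3.13 µg/mL. Activity recorded as the minimal inhibitory concentration (MIC).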

[5] = system: Aorta; assay: Vasorelaxation activity in Wistar rat endothelium-removed thoracic aortic ring assessed as inhibition of noradrenaline-induced contraction; assay type: functional, tissue-based
Method in brief: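 Endothelium removed from the rings, confirmed by absence of relaxation to carbachol 1 uM. Rings held at 3 g in oxygenated Krebs (37 °C, pH 7.4) and precontracted with noradrenaline 0.3 uM. Cumulative concentration-response curves recorded isometrically. Relaxation calculated by comparing tone before and after compound addition.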

[6] = system: Brain; assay: Increase in GABA release in mouse cortical brain slice at 20 ug/mL after 30 seconds; assay type: functional, tissue-based; method in brief: as §1

Structure (SMILES): CCCCCC1CCCCCCCCCC(=O)O[C@@H]2[C@@H](O[C@@H]3O[C@@H](C)[C@H](OC(=O)CCCCCCCCC[C@@H](CCCCC)O[C@@H]4O[C@H](C)[C@@H](O)[C@H](O)[C@H]4O[C@@H]4O[C@H](CO)[C@@H](O)[C@H](O)[C@H]4O[C@@H]4O[C@@H](C)[C@H](O[C@@H]5O[C@H](C)[C@@H](OC(=O)C(C)CC)[C@H](O)[C@H]5O)C(O)C4OC(=O)C(C)C(C)O)[C@@H](O)[C@@H]3O)[C@H](C)O[C@@H](O[C@H]3[C@H](O[C@H]4[C@H](O1)O[C@H](C)[C@@H](O)[C@@H]4O)O[C@H](COC(=O)C(C)C(C)O)[C@@H](O)[C@@H]3O)[C@@H]2OC(=O)C(C)C(C)O (stereo partly drawn) [TYRIANTHIN A]
- Activity [1]: Active
- Activity [2]: 100 pmol
- Emax [3]: 81.8%
- IC50 [3]: 240 nM
- MIC [4]: 100 µg/mL (≈ 47.7 µM)
- Activity [5]: inactive
- Activity [6]: Active

Structure (SMILES): CCCCCC1CCCCCCCCCC(=O)O[C@@H]2[C@@H](O[C@@H]3O[C@@H](C)[C@H](OC(=O)CCCCCCCCC[C@@H](CCCCC)O[C@@H]4O[C@H](C)[C@@H](O)[C@H](O)[C@H]4O[C@@H]4O[C@H](CO)[C@@H](O)[C@H](O)[C@H]4O[C@@H]4O[C@@H](C)[C@H](O[C@@H]5O[C@H](C)[C@@H](O)[C@H](O)[C@H]5O)C(O)C4OC(=O)CCC)[C@@H](O)[C@@H]3O)[C@H](C)O[C@@H](O[C@H]3[C@H](O[C@H]4[C@H](O1)O[C@H](C)[C@@H](O)[C@@H]4O)O[C@H](COC(=O)C(C)C(C)O)[C@@H](O)[C@@H]3O)[C@@H]2OC(=O)C(C)C(C)O (stereo partly drawn) [TYRIANTHIN B]
- Activity [1]: inactive
- Activity [2]: 180 pmol
- IC50 [3]: 140 nM
- MIC [4]: 100 µg/mL (≈ 50.5 µM)
- Activity [5]: inactive
- Activity [6]: Active
